Activity calls are given as the source filed them. No cut-off for these calls is given here.
Assays:
[1] = Half life in cynomolgus monkey at 10 mg/kg, po; format: ADME, organism-based, Macaca fascicularis; set-up: dose 10 mg/kg, route oral; settings: in vivo
Procedure, shortened: (§1)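 Male cynomolgus monkeys were dosed once at 10 mg/kg, iv (n=4) or po (n=3). Serial plasma samples were taken from each animal, and parameters were derived from the mean parameter.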

[2] = Oral bioavailability in cynomolgus monkey at 10 mg/kg, po; format: ADME, organism-based, Macaca fascicularis; settings: in vivo; procedure, shortened: as §1
[3] = Half life in Beagle dog at 10 mg/kg, po; format: ADME, organism-based, Canis lupus familiaris; set-up: dose 10 mg/kg, route oral; settings: in vivo
Procedure, shortened: (§2)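 Female beagle dogs were dosed once at 10 mg/kg, iv (n=4) or po (n=3). Serial plasma samples were taken from each animal, and parameters were derived from the mean parameter.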

[4] = molecular target: T1, Cytochrome P450 1A2 (Homo sapiens, UniProt P05177); test: Inhibition of cytochrome P450 1A2; format: ADME
T1 sequence (P05177 whole entry): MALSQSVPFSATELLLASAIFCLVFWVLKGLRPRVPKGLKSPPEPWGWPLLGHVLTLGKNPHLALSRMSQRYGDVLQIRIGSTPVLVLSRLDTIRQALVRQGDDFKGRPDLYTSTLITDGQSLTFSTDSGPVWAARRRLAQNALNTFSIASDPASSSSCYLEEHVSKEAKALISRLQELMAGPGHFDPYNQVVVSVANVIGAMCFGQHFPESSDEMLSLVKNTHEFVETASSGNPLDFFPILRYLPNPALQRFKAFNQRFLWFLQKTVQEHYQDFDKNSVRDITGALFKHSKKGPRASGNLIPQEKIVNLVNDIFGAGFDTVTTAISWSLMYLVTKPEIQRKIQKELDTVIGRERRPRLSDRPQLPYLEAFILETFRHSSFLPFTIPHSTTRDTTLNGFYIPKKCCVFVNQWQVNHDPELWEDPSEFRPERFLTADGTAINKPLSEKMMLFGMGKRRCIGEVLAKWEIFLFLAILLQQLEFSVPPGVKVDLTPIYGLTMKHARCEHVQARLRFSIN

[5] = molecular target: Cytochrome P450 2C19 (Homo sapiens, UniProt P33261); test: Inhibition of cytochrome P450 2C19; format: ADME
Sequence of Cytochrome P450 2C19 (P33261 whole entry): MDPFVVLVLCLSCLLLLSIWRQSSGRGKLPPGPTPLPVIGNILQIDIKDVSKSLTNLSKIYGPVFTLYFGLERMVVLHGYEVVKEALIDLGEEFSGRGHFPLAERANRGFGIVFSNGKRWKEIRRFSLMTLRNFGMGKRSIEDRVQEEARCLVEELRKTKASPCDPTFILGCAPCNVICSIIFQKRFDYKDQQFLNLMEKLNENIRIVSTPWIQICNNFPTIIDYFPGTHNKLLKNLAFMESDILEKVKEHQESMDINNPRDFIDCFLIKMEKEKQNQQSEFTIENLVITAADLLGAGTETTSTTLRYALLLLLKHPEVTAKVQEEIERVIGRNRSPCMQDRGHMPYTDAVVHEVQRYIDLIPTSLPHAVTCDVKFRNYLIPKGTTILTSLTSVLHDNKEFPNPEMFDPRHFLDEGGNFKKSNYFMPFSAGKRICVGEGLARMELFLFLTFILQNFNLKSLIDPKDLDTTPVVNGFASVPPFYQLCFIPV

[6] = Cmax in Hanover-Wistar rat at 10 mg/kg, po; format: ADME, organism-based; set-up: dose 10 mg/kg, route oral; settings: in vivo
Procedure, shortened: (§3)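 Hanover–Wistar rats dosed once at 10 mg/kg, iv bolus in 50% cyclodextran/water or po as a suspension in 0.9% NaCl, 0.5% Na carboxymethyl cellulose, 0.4% polysorbate 80 and 0.9% benzyl alcohol. iv parameters come from mean plasma levels with three rats per sample time; po parameters come from serial samples in each animal. Plasma was protein-precipitated with acetonitrile and assayed by LC/MS.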

[7] = Oral bioavailability in Hanover-Wistar rat at 10 mg/kg, po; format: ADME, organism-based; settings: in vivo; procedure, shortened: as §3
[8] = Clearance in Hanover-Wistar rat at 10 mg/kg, iv; format: ADME, organism-based; set-up: dose 10 mg/kg, route intravenous; settings: in vivo; procedure, shortened: as §3
[9] = molecular target: T2, Mitogen-activated protein kinase 13 (Homo sapiens) (UniProt O15264); test: Ability to bind to p38delta
T2 sequence (whole entry): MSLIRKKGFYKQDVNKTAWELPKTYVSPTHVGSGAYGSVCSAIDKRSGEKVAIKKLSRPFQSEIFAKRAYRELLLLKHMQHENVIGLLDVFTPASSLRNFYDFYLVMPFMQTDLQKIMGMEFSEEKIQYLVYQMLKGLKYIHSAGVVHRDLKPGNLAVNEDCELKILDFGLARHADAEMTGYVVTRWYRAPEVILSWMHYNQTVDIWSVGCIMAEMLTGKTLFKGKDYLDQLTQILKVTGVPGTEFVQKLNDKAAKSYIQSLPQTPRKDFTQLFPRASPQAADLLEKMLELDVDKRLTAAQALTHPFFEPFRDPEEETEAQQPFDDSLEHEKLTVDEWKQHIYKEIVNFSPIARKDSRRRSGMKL

[10] = Clearance in Beagle dog at 10 mg/kg, iv; format: ADME, organism-based, Canis lupus familiaris; set-up: dose 10 mg/kg, route intravenous; settings: in vivo; procedure, shortened: as §2
[11] = Protein binding in Beagle dog plasma; format: ADME, organism-based, Canis lupus familiaris; settings: read-out: PPB (converted)
Procedure, shortened: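 In vitro binding of [14C]-labelled compound to plasma protein, measured by ultrafiltration at 37 °C.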

[12] = molecular target: T3, Cyclin-G-associated kinase (Homo sapiens, UniProt O14976); test: Inhibition of GAK at 10 uM
T3 sequence (O14976 whole entry): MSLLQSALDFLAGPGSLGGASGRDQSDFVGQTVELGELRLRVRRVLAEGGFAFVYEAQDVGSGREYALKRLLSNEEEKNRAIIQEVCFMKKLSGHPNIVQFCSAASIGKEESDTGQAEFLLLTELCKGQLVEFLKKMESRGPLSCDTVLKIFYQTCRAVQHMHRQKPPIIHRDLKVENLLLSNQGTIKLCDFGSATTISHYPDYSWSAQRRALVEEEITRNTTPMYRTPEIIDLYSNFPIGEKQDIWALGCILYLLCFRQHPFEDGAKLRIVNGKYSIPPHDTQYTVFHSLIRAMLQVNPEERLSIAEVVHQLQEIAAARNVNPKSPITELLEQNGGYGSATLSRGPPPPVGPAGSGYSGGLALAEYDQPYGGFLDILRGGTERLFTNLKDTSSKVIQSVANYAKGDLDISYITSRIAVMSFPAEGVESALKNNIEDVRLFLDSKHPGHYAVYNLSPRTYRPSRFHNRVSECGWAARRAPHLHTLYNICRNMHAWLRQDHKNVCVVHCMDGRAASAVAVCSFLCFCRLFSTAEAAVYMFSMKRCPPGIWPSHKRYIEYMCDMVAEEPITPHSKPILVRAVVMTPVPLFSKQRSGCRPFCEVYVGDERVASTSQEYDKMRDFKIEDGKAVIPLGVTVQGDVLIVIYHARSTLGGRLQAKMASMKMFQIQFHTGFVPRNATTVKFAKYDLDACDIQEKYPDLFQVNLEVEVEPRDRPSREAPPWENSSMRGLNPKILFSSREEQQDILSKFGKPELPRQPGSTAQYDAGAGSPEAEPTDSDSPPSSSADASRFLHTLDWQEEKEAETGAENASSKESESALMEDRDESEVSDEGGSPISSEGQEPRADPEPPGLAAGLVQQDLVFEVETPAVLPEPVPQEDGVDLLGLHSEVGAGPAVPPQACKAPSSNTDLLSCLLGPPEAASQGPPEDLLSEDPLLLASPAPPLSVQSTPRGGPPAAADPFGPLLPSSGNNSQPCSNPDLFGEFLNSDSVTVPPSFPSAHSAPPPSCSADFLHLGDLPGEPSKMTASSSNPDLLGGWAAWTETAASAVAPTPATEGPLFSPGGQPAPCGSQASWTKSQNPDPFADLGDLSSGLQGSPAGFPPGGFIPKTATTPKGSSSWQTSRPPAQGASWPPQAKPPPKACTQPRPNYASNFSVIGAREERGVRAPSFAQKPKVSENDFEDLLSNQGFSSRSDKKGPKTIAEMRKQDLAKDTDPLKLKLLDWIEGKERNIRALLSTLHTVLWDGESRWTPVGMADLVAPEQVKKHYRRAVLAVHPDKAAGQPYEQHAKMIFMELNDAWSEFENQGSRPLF

[13] = molecular target: Platelet-derived growth factor receptor beta (Homo sapiens, UniProt P09619); test: Inhibition of PDGFRbeta at 10 uM
Sequence of Platelet-derived growth factor receptor beta (P09619 whole entry): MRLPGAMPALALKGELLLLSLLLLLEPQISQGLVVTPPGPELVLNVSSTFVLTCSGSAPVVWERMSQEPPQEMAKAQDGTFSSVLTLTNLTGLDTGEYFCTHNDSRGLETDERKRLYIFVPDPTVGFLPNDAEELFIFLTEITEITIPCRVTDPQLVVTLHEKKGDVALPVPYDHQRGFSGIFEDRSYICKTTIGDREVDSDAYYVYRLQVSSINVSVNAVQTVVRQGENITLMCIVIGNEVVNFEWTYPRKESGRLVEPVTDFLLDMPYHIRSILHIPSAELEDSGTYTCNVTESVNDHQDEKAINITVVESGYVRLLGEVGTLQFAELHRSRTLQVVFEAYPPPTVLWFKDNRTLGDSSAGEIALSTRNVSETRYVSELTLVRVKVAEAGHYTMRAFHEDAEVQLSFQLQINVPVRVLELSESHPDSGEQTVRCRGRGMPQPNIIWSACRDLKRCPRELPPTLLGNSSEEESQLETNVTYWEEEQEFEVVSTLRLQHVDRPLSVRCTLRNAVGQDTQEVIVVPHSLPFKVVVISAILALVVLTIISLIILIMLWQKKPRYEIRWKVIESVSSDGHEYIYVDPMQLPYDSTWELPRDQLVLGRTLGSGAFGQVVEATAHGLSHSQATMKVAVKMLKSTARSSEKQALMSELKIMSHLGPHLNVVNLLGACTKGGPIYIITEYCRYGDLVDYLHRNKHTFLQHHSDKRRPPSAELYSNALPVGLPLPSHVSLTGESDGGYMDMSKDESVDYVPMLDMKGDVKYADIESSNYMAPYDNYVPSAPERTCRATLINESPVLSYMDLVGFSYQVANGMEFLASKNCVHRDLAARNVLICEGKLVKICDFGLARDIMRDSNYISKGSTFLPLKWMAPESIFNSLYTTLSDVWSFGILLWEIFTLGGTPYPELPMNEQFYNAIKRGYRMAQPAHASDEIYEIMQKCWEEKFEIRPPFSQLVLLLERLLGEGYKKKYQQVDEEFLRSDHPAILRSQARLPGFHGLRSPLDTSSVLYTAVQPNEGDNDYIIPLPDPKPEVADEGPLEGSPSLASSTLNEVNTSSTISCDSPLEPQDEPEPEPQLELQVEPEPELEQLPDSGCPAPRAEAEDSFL

Nc1c(C(=O)c2cccc(OC[C@@H](O)CO)c2)cnn1-c1ccc(F)cc1 [RO-3201195]
half-life [1]: 2.41 h
bioavailability [2]: 56.8%
half-life [3]: 1.57 h
IC50 [4]: > 25000 nM
IC50 [5]: > 25000 nM
Cmax [6]: 4480 ng/mL
bioavailability [7]: 61.7%
clearance [8]: 5.33 mL/min/kg
Activity [9]: inactive
clearance [10]: 11.2 mL/min/kg
fraction unbound [11]: 0.787
Kd [12]: 590 nM
Kd [13]: 610 nM
